STAT1 activator – STAT1 signaling activators, primary screen, cell-based, HTS, luciferase reporter; activation (% of control), % at 5.5 µM; NIH 3T3 STAT1-luciferase reporter, IFN-gamma, luminescence; 100% = IFN-gamma alone, no compound; 2.6% of 200,000 active;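 active = activation above the screen-wide mean activation plus 3 SD, cut at about 130% in these data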;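 also: raw ratio to IFN-gamma control signal so 100% means no change and 0% no light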
NF-kB neuron act – activators of NF-kB expression in neurons, primary screen, cell-based, HTS; human neuronal cells, NF-kB reporter expression; active compounds read high; fold change at 12.5 µM; 1.6% of 190,000 active; in the data active = fold change above about 3.3
STAT3 act – IL-6 driven STAT3 reporter potentiators, primary screen, U3A cells, luciferase, luminescence, MLSCN library; activation (% of control), % at 5.6 µM; IL-6 STAT3-luciferase reporter; 100% = signal with IL-6 EC80 alone; 0.91% of 190,000 active; AID 871, 2007;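 active = activation above the screen-wide mean of compound activation plus 3 SD, cut at about 130% in these data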;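 also: 0% = background luminescence of wells with medium and substrate only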
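Material: human STAT1-deficient U3A cells with stable STAT3-luciferase reporter / Probe or stimulus: IL-6 stimulus at 33 ng/mL final / Schedule: 1 h compound pre-exposure, 6 h IL-6 stimulation, 37 °C / Technique: luminescence / Read-out basis: percent of IL-6-only median luminescence / Control set: IL-6-only high control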
STAT3 inh-1 – IL-6 driven STAT3 reporter inhibitors, primary screen, U3A cells, luciferase, luminescence, MLSCN library | IL-6 STAT3-luciferase reporter; host cell line lacks STAT1 | inhibition, % at 5.5 µM | 0.89% of 190,000 active | AID 862, 2007;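 active = inhibition above the mean inhibition across all screened compounds plus 3 SD, cut at about 44% in these data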;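 also: 0% = DMSO only wells and 100% = 100 µM nifuroxazide control wells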
APP 5'UTR act – activators of APP 5'UTR luciferase reporter, primary screen, SH-SY5Y cells; AID 1276, 2008; 1% of 190,000 active; SH-SY5Y APP 5'UTR luciferase reporter, luminescence; zero percent = DMSO vehicle wells; activation, % at 2 µM;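 active = activation above a set limit, based on mean plus 3 SD of controls, cut at about 140% in these data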
STAT1 blocker – STAT1 signaling inhibitors, primary screen, cell-based, HTS, luciferase reporter; NIH 3T3 STAT1-luciferase reporter, IFN-gamma, luminescence; inhibition, % at 5.5 µM; 0.35% of 200,000 active; AID 920, 2007;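 active = inhibition above a set limit, the mean inhibition across all tested compounds plus 3 SD, cut at about 34% in these data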;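 also: 0% = IFN-gamma with DMSO and 100% = IFN-gamma with 300 µM nifuroxazide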
STAT3 inh-2 – STAT3 reporter inhibitors, retest of hits, confirmation, U3A cells, luciferase, luminescence | inhibition, % at 5.7 µM | IL-6 STAT3 luciferase reporter; cell line lacks STAT1 | shares compounds with STAT3 inh-1 | 45% of 1,200 active;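 active = inhibition above the hit cutoff computed for the primary STAT3 screen, cut at about 44% in these data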;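 also: 0% = IL-6 plus DMSO and 100% = IL-6 plus nifuroxazide control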
NFkB inh 2 – NF-kB reporter inhibitors in human cells, confirmation, counter-screen for STAT3 inhibitor project, cell-based, HEK293T, luciferase, TNF-alpha stimulus; shares compounds with STAT3 inh-1; inhibition, % at 5.7 µM; 36% of 1,200 active; TNF-alpha induced; AID 1308, 2008;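 active = inhibition above the mean of solvent-only control wells plus 3 SD, cutoff set per campaign, cut at about 13% in these data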;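 also: 0% = TNF-alpha with DMSO and 100% = TNF-alpha with MG high control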
STAT1 inh STAT3c – STAT1 reporter inhibitors, IFN-gamma induced, confirmation, counter-screen for STAT3 inhibitor project, cell-based, NIH 3T3, luciferase luminescence; shares compounds with STAT3 inh-1; NIH 3T3 STAT1-luciferase reporter; inhibition, % at 5.7 µM; 27% of 1,200 active;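 active = inhibition above the mean plus 3 SD of solvent-only control wells, limit set per screening run, cut at about 16% in these data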;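 also: 0% = DMSO with IFN-gamma and 100% = nifuroxazide control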
Active calls of the source: *. Sampled rows, rich in hits. Any-hit rate of the full collection: about 5.1%.

SMILES	STAT1 activator	NF-kB neuron act	STAT3 act	STAT3 inh-1	APP 5'UTR act	STAT1 blocker	others
OC1(c2cccnc2)CC2CCC(C1)N2Cc1nnnn1Cc1ccccc1 (configuration not stated)	102.5	1.24	103.8	0.0	-2.5	-2.7
Cc1cc(S(N)(=O)=O)ccc1N=Cc1c(O)n(-c2ccccc2)c(=O)[nH]c1=O	97.8	1.3	102.1	1.2	19.7	0.5
O=c1[nH]c(=O)n(CCC2=CCCCC2)c(O)c1C=NC1CCN(Cc2ccccc2)CC1	99.8	1.22	51.8	62.5*	-4.0	0.3	STAT3 inh-2=69.3*;NFkB inh 2=29.5*;STAT1 inh STAT3c=8.1
Nc1ccccc1C(=O)OCCOc1ccccc1	109.4	6.74*	57.5	57.6*	181.8*	-10.3	STAT3 inh-2=16.5;NFkB inh 2=-22.3;STAT1 inh STAT3c=-153.1
Cc1cccc(N2C(=O)NC(=O)/C(=C/c3cc4c(cc3[N+](=O)[O-])OCO4)C2=O)c1	92.5	1.21	103.2	8.4	11.5	7.5
Cc1cccc(CNCCc2ccccc2)n1	96.3	1.34	103.7	-7.2	-4.8	4.2
O=c1[nH]c(O)c(N=Nc2ccc3c(c2)OCCO3)c(=O)[nH]1	61.3	1.06	36.9	78.6*	34.2	41.0*
CC1=NN(c2ccccc2)C(=O)/C1=C/c1c(O)[nH]c(=S)[nH]c1=O	86.0	1.13	146.4*	-38.8	-2.7	11.2
c1ccc2c(CCNCc3ccc4c(c3)OCO4)c[nH]c2c1	89.9	0.87	95.1	7.9	11.7	10.9
CN(C)C(=O)Oc1ccc(OC(=O)N(C)C)cc1	97.9	1.09	101.8	2.9	10.8	2.3
CC(=O)Nc1ccc(OC(=O)c2ccccc2N)cc1	104.1	0.9	92.2	12.6	19.8	-4.5
CN[C@H]1C[C@H]2O[C@@](C)([C@H]1OC)n1c3ccccc3c3c4c(c5c6ccccc6n2c5c31)C(=O)NC4	91.8	0.12	10.5	103.5*	-94.8	9.0	STAT3 inh-2=105.4*;NFkB inh 2=96.2*;STAT1 inh STAT3c=26.2*
Cn1nc(-c2ccc(OCC(=O)N3CCN(Cc4ccccc4)CC3)cc2)c2ccccc2c1=O	82.1	0.26	53.5	59.6*	16.7	19.4	STAT3 inh-2=48.7*;NFkB inh 2=19.5*;STAT1 inh STAT3c=17.0*
COC(=O)C1=CO[C@@H](C)[C@@H]2CN3CC[C@]4(C(=O)Nc5ccccc54)[C@@H]3C[C@H]12	105.6	0.95	98.0	-0.4	4.1	-6.1
C=CCNC(=S)/N=C/c1c(O)[nH]c(=O)[nH]c1=O	96.5	0.97	100.2	-0.6	2.6	3.8
Cc1cc(C)cc(N2C(=O)NC(=O)/C(=C\c3cc(C)n(C)c3C)C2=O)c1	100.0	1.45	74.6	35.4	4.4	-1.4
CC12CN3CC(C)(CN(C1)C3c1ccco1)C2=O (configuration not stated)	95.0	1.06	102.8	4.3	3.8	5.5
CNC(=O)Oc1ccc(-c2cn3cc(Cl)ccc3n2)cc1	90.1	13.5*	30.7	84.0*	130.9	11.1	STAT3 inh-2=68.0*;NFkB inh 2=20.6*;STAT1 inh STAT3c=0.6
CC1=NN(c2ccccc2)C(=O)C1/C=C1/C(=O)NC(=O)N(c2cc(C)cc(C)c2)C1=O (configuration not stated)	95.3	1.45	144.3*	-43.6	3.2	5.1
CCOc1ccc2[nH]c(=O)c(CN(CCO)C3(c4nnnn4C4CCCCC4)CCCCC3)cc2c1	95.7	0.65	93.7	9.9	3.4	4.7
O=c1[nH]c(=S)[nH]c(O)c1N=Nc1ccc(OC(F)F)cc1	147.2*	1.16	81.4	27.7	94.8	-52.7
O=c1[nH]c(O)c(N=Nc2ccc(S(=O)(=O)N3CCOCC3)cc2)c(=O)[nH]1	99.5	1.17	105.1	-1.2	-10.3	-0.9
CC(=O)c1ccc2c(c1)OCO2	93.5	1.18	96.0	15.9	-3.7	7.2
CC(C)(C)n1cc(C(=O)c2ccc3ccccc3c2O)cn1	71.8	1.5	46.7	64.8*	211.7*	29.9	STAT3 inh-2=13.3;NFkB inh 2=-31.9;STAT1 inh STAT3c=-132.9
CN(C)C1=NC(N(C)C)=NP(N(C)C)(N(C)C)=N1	98.4	0.95	99.8	2.9	-10.0	1.8
SMILES	STAT1 activator	NF-kB neuron act	STAT3 act	STAT3 inh-1	APP 5'UTR act	STAT1 blocker	others
C[C@H]1O[C@@H](O[C@H]2[C@@H](O)C[C@H](O[C@H]3[C@@H](O)C[C@H](O[C@H]4CC[C@@]5(C)[C@H](CC[C@@H]6[C@@H]5CC[C@]5(C)[C@@H](C7=CC(=O)OC7)CC[C@]65O)C4)O[C@@H]3C)O[C@@H]2C)C[C@H](O)[C@@H]1O	109.2	0.82	28.8	82.8*	-94.4	-10.2	STAT3 inh-2=81.1*;NFkB inh 2=-6.8;STAT1 inh STAT3c=-2.4
CN(Cc1ccccc1)Cc1ccccc1OC(=O)N(C)C	100.2	1.24	104.5	-0.3	1.1	-0.2
CC1=NN(c2ccccc2)C(=O)C1/C=C1/C(=O)NC(=O)N(c2cccc(C)c2)C1=O (configuration not stated)	104.6	1.24	150.5*	-50.3	6.8	-5.0
Cc1ccc(-n2c(O)c(C=Nc3ccccc3N)c(=O)[nH]c2=O)cc1C	136.6*	2.68	104.3	-1.4	135.2*	-40.1
CN(C)C(=O)Oc1ccc(OCc2nc3ccccc3[nH]2)cc1	103.4	1.7	53.6	57.5*	88.4	-3.9	STAT3 inh-2=29.3;NFkB inh 2=4.6;STAT1 inh STAT3c=-2.7
CCCCCCOc1ccc(CN2CCN(C)CC2)cc1	109.6	1.05	88.5	18.6	143.9*	-10.5
Cn1cccc1CN1CCN(C(=O)COc2ccccc2)CC1	101.7	0.96	103.8	4.5	11.5	-1.9
NC(=S)/N=C/c1c(O)[nH]c(=O)[nH]c1=O	99.0	3.4*	100.8	2.6	23.9	-0.1
O=c1[nH]c(=S)[nH]c(O)c1N=Nc1ccc2c(c1)OCO2	129.6*	1.23	96.1	5.3	40.2	-30.8
O=c1[nH]c2c(c(=O)n1C1CCCCC1)CCC2	98.2	0.96	104.1	-1.1	8.9	1.9
